This is an account of results in ChEMBL document CHEMBL1782036, “Atovaquone derivatives as potent cytotoxic and apoptosis inducing agents” (Bioorg Med Chem Lett, 2009).

The test system of one test is HepG2. Description: Antiproliferative activity against human HepG2 cells after 72 hrs by MTT assay. In kind it is functional, cell-based. Conditions: HepG2, 72 h. In general terms: Formazan colour is commonly taken as a measure of viable cells.
The subject of the next test is MCF7. Description: Antiproliferative activity against human MCF7 cells after 72 hrs by MTT assay. The note with it: MCF7, 72 h. In kind it is functional, cell-based.
A further test relates to OS-RC-2. Description: Antiproliferative activity against human OS-RC2 cells after 72 hrs by MTT assay. The class given is functional, cell-based. The note with it: OS-RC-2, 72 h.
Test [1] relates to DU-145. Briefly: Induction of apoptosis in human DU145 cells assessed as caspase-9 activation at 1 to 10 uM after 24 hrs by Western blot analysis. The class given is functional, cell-based. The method, boiled down: (§1)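 Du145 lysates from dose-ranging treatment were analysed by Western blot for activation of caspase 9 and caspase 3.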
Background: In western blotting, separated proteins are transferred to a membrane and probed.

Test [2] has as its system DU-145. Briefly: Induction of apoptosis in human DU145 cells at 5 uM after 72 hrs by AnnexinV conjugated 7- AAD staining by flow cytometry. In kind it is functional, cell-based. The essentials: (§2)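 Du145 cells were treated for 72 h and stained with Annexin V conjugate plus 7-AAD. Flow cytometry read PS externalization and membrane integrity, scoring cells as live (double negative), early apoptotic, or late apoptotic/necrotic (double positive). Untreated cells served as the control.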

Test [3] deals with DU-145. Description: Induction of apoptosis in human DU145 cells at 10 uM after 72 hrs by AnnexinV conjugated 7- AAD staining by flow cytometry. The class given is functional, cell-based. The method, boiled down: as §2
In test [4] the test system is DU-145. Briefly: Induction of apoptosis in human DU145 cells at 10 uM assessed as live cell level after 72 hrs by AnnexinV conjugated 7- AAD staining by flow cytometry. The class given is functional. The method, boiled down:
as §2
On the technique in general: A flow cytometer gives signals particle by particle.

Test [5] concerns DU-145. Description: Induction of chromatin condensation in human DU145 cells at 20 uM by Hoechst 33342 staining by fluorescent microscopy. The class given is functional, cell-based. The method, boiled down: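 Du145 cells were exposed for 24 h, with 0.2% DMSO as the vehicle control. Nuclei were stained with Hoechst 33342 and viewed by fluorescence microscopy at 100× for chromatin condensation and nuclear shrinkage.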

The test system of the next test is HT-29. Description: Antiproliferative activity against human HT-29 cells after 72 hrs by MTT assay. In kind it is functional, cell-based. Conditions: HT-29, 72 h.
Another test concerns HT-1080. Briefly: Antiproliferative activity against human HT1080 cells after 72 hrs by MTT assay. The class given is functional, cell-based. Conditions: HT-1080, 72 h.
The subject of test [6] is DU-145. Briefly: Induction of apoptosis in human DU145 cells at 10 uM assessed as early apoptosis level after 72 hrs by AnnexinV conjugated 7- AAD staining by flow cytometry. The class given is functional. The essentials: as §2
A further test concerns A549. Description: Antiproliferative activity against human A549 cells after 72 hrs by MTT assay. The class given is functional, cell-based. The note with it: A549, 72 h.
The next test deals with HeLa. Description: Antiproliferative activity against human HeLa cells after 72 hrs by MTT assay. In kind it is functional, cell-based.
Another test relates to MOLT-4. Briefly: Antiproliferative activity against human MOLT4 cells after 72 hrs by MTT assay. Conditions: MOLT-4, 72 h. The class given is functional, cell-based.
For a further test, the system named is SGC-7901. Briefly: Antiproliferative activity against human SGC7901 cells after 72 hrs by MTT assay. The class given is functional, cell-based. The note with it: SGC-7901, 72 h.
The test system of test [7] is DU-145. Briefly: Induction of apoptosis in human DU145 cells at 10 uM assessed as dead cell level after 72 hrs by AnnexinV conjugated 7- AAD staining by flow cytometry. In kind it is functional. The essentials: (§3)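 Du145 human prostate carcinoma cells exposed to compound for 72 h, then stained with Annexin V and 7-AAD and analysed by flow cytometry. Annexin V detects phosphatidylserine externalised to the outer membrane leaflet, and 7-AAD enters only membrane-compromised cells. Dead cells were those positive for both stains. Untreated cells served as control.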

For the next test, the system named is U-251. Description: Antiproliferative activity against human U251 cells after 72 hrs by MTT assay. In kind it is functional, cell-based. Conditions: U-251, 72 h.
For a further test, the system named is IMR-90. Description: Antiproliferative activity against human IMR90 cells after 72 hrs by MTT assay. In kind it is cell-based. The note with it: IMR-90, 72 h.
For test [8], the system named is DU-145. Briefly: Induction of apoptosis in human DU145 cells assessed as caspase-3 activation at 1 to 10 uM after 24 hrs by Western blot analysis. In kind it is functional, cell-based. The essentials:
as §1

Test [9] is described as follows: Antiproliferative activity against human L78 cells after 72 hrs by MTT assay. The class given is functional, cell-based. Conditions: L78, 72 h.
The subject of the next test is KB. Description: Antiproliferative activity against human KB cells after 72 hrs by MTT assay. In kind it is functional, cell-based.
For test [10], the system named is DU-145. Briefly: Growth inhibition of human DU145 cells after 72 hrs by MTT assay. In kind it is functional, cell-based. The note with it: DU-145, 72 h. The method, boiled down: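 Du145 human prostate carcinoma cells were screened by MTT cell-growth inhibition assay. IC50 values are means of three experiments.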
For test [11], the system named is DU-145. Briefly: Induction of apoptosis in human DU145 cells at 5 uM assessed as live cell level after 72 hrs by AnnexinV conjugated 7- AAD staining by flow cytometry. The class given is functional. The essentials: as §2
Test [12] concerns DU-145. Briefly: Induction of apoptosis in human DU145 cells at 5 uM assessed as dead cell level after 72 hrs by AnnexinV conjugated 7- AAD staining by flow cytometry. In kind it is functional. The essentials: as §3
Test [13] relates to DU-145. Briefly: Induction of apoptosis in human DU145 cells at 5 uM assessed as early apoptosis level after 72 hrs by AnnexinV conjugated 7- AAD staining by flow cytometry. The class given is functional. The method, boiled down: as §2
For test [14], the system named is DU-145. Description: Induction of apoptosis in human DU145 cells at 5 uM assessed as late apoptosis/ necrotic cells level after 72 hrs by AnnexinV conjugated 7- AAD staining by flow cytometry. In kind it is functional. The essentials: as §2
In test [15] the test system is DU-145. Briefly: Induction of apoptosis in human DU145 cells at 10 uM assessed as late apoptosis/ necrotic cells level after 72 hrs by AnnexinV conjugated 7- AAD staining by flow cytometry. The class given is functional. The essentials:
as §2

Active and inactive are the calls of the source. No cut-off for these calls is given here.

What is called IC50 is the concentration that inhibits the measured activity by half. As to `O=C1C=C(N2CCN(c3ccccc3)CC2)C(=O)c2c(O)cccc21`, the IC50 came to 5.4 µM with HepG2; 5.2 µM in the test with MCF7; 1.5 µM in the test with OS-RC-2; 2.9 µM in the test with HT-29; 8.2 µM with HT-1080; 4.2 µM in the test with A549. The IC50 in the test with HeLa is 6.9 µM; in the test on MOLT-4 it was more than 50 µM; with SGC-7901 it was 3.7 µM; with U-251 it was 6.1 µM; with IMR-90, more than 50 µM; in test [9], 3.6 µM. Moreover, the IC50 stood at 7 µM in the test on KB and 2.8 µM with DU-145 [10]. The Activity result was “Dose-dependent effect” in the test with DU-145 [1]; 2.8% in the test on DU-145 [4]; 37.6% with DU-145 [6]; 58% in the test with DU-145 [7]; “Dose-dependent effect” in the test with DU-145 [8]. Moreover, the outcome with DU-145 [2], in the test on DU-145 [3] and in the test with DU-145 [5] was Active.
As for `Cc1ccccc1C1CCN(C2=CC(=O)c3cccc(O)c3C2=O)CC1`, the IC50 in the test with HepG2 is 16.6 µM; in the test on MCF7 it was 8.9 µM; with OS-RC-2, 3.2 µM; in the test with HT-29, 6.7 µM; with HT-1080, more than 50 µM; with A549, 5.2 µM. The IC50 was 9.7 µM in the test with HeLa; more than 50 µM in the test on MOLT-4; 3.9 µM in the test with SGC-7901; 30.4 µM with U-251; more than 50 µM in the test with IMR-90; 4.4 µM in test [9]. Moreover, the IC50 in the test with KB was 4.4 µM; in the test with DU-145 [10], 2.5 µM. In addition, the Activity with DU-145 [11] was 51.4%; with DU-145 [12] it was 3.9%; in the test on DU-145 [4], 0.96%; in the test on DU-145 [6], 14.31%; in the test on DU-145 [13], 10.31%; with DU-145 [7] it was 0.42%. Further, the Activity came out at 34.39% in the test on DU-145 [14] and 84.32% in the test with DU-145 [15].
Consider `O=C1C=C(N2CCN(c3ccccc3Cl)CC2)C(=O)c2ccccc21`, for which the IC50 is 11.1 µM in the test on HepG2; 10.3 µM with MCF7; 8.9 µM in the test on OS-RC-2; 18.9 µM with HT-29; 15.4 µM in the test with HT-1080; 10.3 µM in the test with A549. For the same molecule, the IC50 with HeLa was 11.3 µM; with MOLT-4 it was more than 50 µM; with SGC-7901 it was 41.8 µM; in the test with U-251, 30.8 µM; in the test on IMR-90, more than 50 µM; in test [9], 28.8 µM. The IC50 in the test with KB stood at 3.7 µM; in the test with DU-145 [10] it was 2.9 µM. In addition, the Activity in the test on DU-145 [11] was determined as 91.36%; in the test on DU-145 [12], 3.99%; with DU-145 [4], 85.3%; in the test on DU-145 [6] it was 1.89%; in the test with DU-145 [13] it was 1.01%; with DU-145 [7], 3.1%. In addition, the Activity came to 3.65% in the test with DU-145 [14] and 9.71% in the test with DU-145 [15].
`Cc1ccccc1N1CCN(C2=CC(=O)c3cccc(O)c3C2=O)CC1`: the IC50 with HepG2 amounted to 10.3 µM; in the test on MCF7 it was 9.7 µM; with OS-RC-2, 4.4 µM; in the test on HT-29 it was 2.8 µM; in the test on HT-1080 it was 11 µM; in the test with A549 it was 5.3 µM. Further, the IC50 was 7.2 µM in the test with HeLa; more than 50 µM with MOLT-4; 5.3 µM in the test on SGC-7901; 10.2 µM in the test with U-251; more than 50 µM in the test on IMR-90; 15.1 µM in test [9]. The IC50 in the test on KB was determined as 6.6 µM; with DU-145 [10], 2.3 µM. Further, the Activity in the test on DU-145 [11] came out at 69.54%; with DU-145 [12], 11.08%; in the test with DU-145 [4], 18.75%; with DU-145 [6], 18.28%; in the test on DU-145 [13] it was 3.89%; in the test on DU-145 [7], 3.64%. The results for the Activity in the test on DU-145 [14] and in the test on DU-145 [15] were 15.49% and 59.33%, respectively.
